These results are taken from ChEMBL document CHEMBL1143394, “Benzopyridooxathiazepine derivatives as novel potent antimitotic agents” (Bioorg Med Chem, 2009).

Each structure is given as a SMILES string.

Usually IC50 stands for the concentration that gives 50% inhibition. A high value points to weaker potency. For orientation: T/C means the result in the treated group divided by that in the control group, in per cent. What is called bioavailability is dose-corrected exposure relative to a reference, in per cent.

The test system of series [1] is L1210. Briefly: Cytotoxicity against mouse L1210 cells after 48 hrs by MTT assay. The format is functional, cell-based. The conditions noted are these: L1210, 48 h. An outline of the steps:
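Murine L1210 cells in RPMI 1640 with 10% FCS, glutamine, antibiotics and HEPES pH 7.4, exposed 48 h to graded concentrations. MTT added for 4 h at 37 °C, formazan dissolved in DMSO, OD 540 nm. IC50 (50% OD reduction vs untreated controls) by linear regression on linear zone of dose–response; triplicate.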
A general note: Formazan colour is commonly taken as a measure of viable cells.

For a further series, the system named is A549. In words: Cytotoxicity against human A549 cells after 96 hrs by MTA assay. It counts as functional. The method in brief:
(§1)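 Adherent DU145, HT29, A549, KB 3-1 and KB-A1 cells grown in RPMI 1640 with 10% FCS, 2 mM glutamine, antibiotics and HEPES pH 7.4. Seeded, grown 2 days, then exposed to compound 96 h (about 4 doubling times). MTT added for 4 h at 37 °C, formazan dissolved in DMSO, read at 540 nm. IC50 from linear regression on linear part of dose–response; triplicate.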

For another series, the system named is DU-145. In words: Cytotoxicity against human DU145 cells after 96 hrs by MTA assay. It counts as functional. The method in brief:
as §1

The test system of series [2] is L1210. Briefly: Cell cycle arrest in mouse L1210 cells assessed as accumulation at G1 phase at 200 nM after 21 hrs by flow cytometry using propidium iodide staining. The format is functional. The method in brief: (§2)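 L1210 cells exposed to compound for 21 h (two doubling times), fixed in 70% ethanol, washed, stained 30 min at 20 °C in D-PBS with RNAse and propidium iodide; 10⁴ cells per sample analysed by flow cytometry for G1, S, G2+M and 8N (tetraploid) fractions.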
(In general: In flow cytometry, cells or beads pass a laser one at a time.)

Series [3] has as its system L1210. Briefly: Cell cycle arrest in mouse L1210 cells assessed as accumulation at S phase at 200 nM after 21 hrs by flow cytometry using propidium iodide staining. It counts as functional. The method in brief: as §2
Series [4] has as its system L1210. Briefly: Cell cycle arrest in mouse L1210 cells assessed as accumulation at G2/M phase at 200 nM after 21 hrs by flow cytometry using propidium iodide staining. The format is functional. The method in brief: as §2
Series [5] relates to L1210. In words: Cell cycle arrest in mouse L1210 cells assessed as accumulation of tetraploid cells at 200 nM after 21 hrs by flow cytometry using propidium iodide staining. It counts as functional. An outline of the steps:
as §2

Series [6] relates to L1210. In words: Cell cycle arrest in mouse L1210 cells assessed as accumulation at G2/M phase at 25 nM after 21 hrs by flow cytometry using propidium iodide staining. The format is functional. An outline of the steps:
as §2

Series [7] in a line: Cytotoxicity against adriamycin-resistant human KB-A1 cells after 96 hrs by MTA assay. The format is functional. An outline of the steps: as §1
Series [8] is described as follows: Cytotoxicity against human KB-3-1 cells after 96 hrs by MTA assay. It counts as functional. An outline of the steps: as §1
The next series relates to HT-29. Briefly: Cytotoxicity against human HT29 cells after 96 hrs by MTA assay. The format is functional. An outline of the steps: as §1
In series [9] the test system is L1210. In words: Cell cycle arrest in mouse L1210 cells assessed as accumulation at G1 phase at 25 nM after 21 hrs by flow cytometry using propidium iodide staining. The format is functional. The method in brief:
as §2

The test system of series [10] is L1210. In words: Cell cycle arrest in mouse L1210 cells assessed as accumulation at S phase at 25 nM after 21 hrs by flow cytometry using propidium iodide staining. It counts as functional. The method in brief: as §2
Series [11] deals with L1210. Briefly: Cell cycle arrest in mouse L1210 cells assessed as accumulation of tetraploid cells at 25 nM after 21 hrs by flow cytometry using propidium iodide staining. It counts as functional. An outline of the steps:
as §2

Series [12] in a line: Inhibition of tubulin polymerization.
The test system of series [13] is P388. Briefly: Antitumor activity against mouse P388 cells xenografted in B6D2F1 mouse at 100 mg/kg, iv relative to control. It counts as functional. An outline of the steps:
(§3)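 P388 leukaemia cells inoculated ip at 10⁶ cells/mouse into B6D2F1 mice on day 0; compound given once ip or iv on day 1. Result expressed as % T/C = median survival time of treated over untreated controls ×100.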

The test system of series [14] is P388. Briefly: Antitumor activity against mouse P388 cells xenografted in B6D2F1 mouse at 50 to 100 mg/kg, ip relative to control. The format is functional. The conditions noted are these: dose mg/kg 50-100; route intraperitoneal. The method in brief:
as §3

The nature of series [15]: Metabolic stability in mouse liver microsomes assessed as bioavailability. The conditions noted are these: read-out: Metabolic Bioavailability. The format is ADME, Microsome.
The nature of series [16]: Metabolic stability in human liver microsomes assessed as bioavailability. It counts as ADME, Microsome. As to conditions: read-out: Metabolic Bioavailability. In general terms: Liver microsomes are a subcellular fraction often used to study metabolism.
Series [17] concerns P388. Briefly: Antitumor activity against mouse P388 cells xenografted in B6D2F1 mouse assessed as survivality at 100 mg/kg, iv. The format is functional. The method in brief: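 P388 murine leukemia cells inoculated intraperitoneally (10⁶ cells/mouse) into B6D2F1 mice on day 0. Single intravenous dose given on day 1. Readout is percent T/C: median survival time of treated mice divided by median survival time of controls, ×100.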

Series [18] deals with P388. In words: Antitumor activity against mouse P388 cells xenografted in B6D2F1 mouse assessed as survivality at 50 to 100 mg/kg, ip. The format is functional. The conditions noted are these: dose mg/kg 50-100, route intraperitoneal.
Series [19] concerns L1210. Briefly: Cell cycle arrest in mouse L1210 cells assessed as accumulation at G1 phase at 50 nM after 21 hrs by flow cytometry using propidium iodide staining. The format is functional. An outline of the steps:
as §2

Series [20] has as its system L1210. Briefly: Cell cycle arrest in mouse L1210 cells assessed as accumulation at S phase at 50 nM after 21 hrs by flow cytometry using propidium iodide staining. The format is functional. An outline of the steps: as §2
Series [21] deals with L1210. In words: Cell cycle arrest in mouse L1210 cells assessed as accumulation at G2/M phase at 50 nM after 21 hrs by flow cytometry using propidium iodide staining. It counts as functional. An outline of the steps: as §2
The subject of series [22] is L1210. In words: Cell cycle arrest in mouse L1210 cells assessed as accumulation of tetraploid cells at 50 nM after 21 hrs by flow cytometry using propidium iodide staining. It counts as functional. An outline of the steps: as §2
The test system of series [23] is L1210. Briefly: Cell cycle arrest in mouse L1210 cells assessed as accumulation at G1 phase at 100 nM after 21 hrs by flow cytometry using propidium iodide staining. It counts as functional. An outline of the steps:
as §2

Series [24] relates to L1210. In words: Cell cycle arrest in mouse L1210 cells assessed as accumulation at S phase at 100 nM after 21 hrs by flow cytometry using propidium iodide staining. The format is functional. The method in brief:
as §2

Series [25] has as its system L1210. In words: Cell cycle arrest in mouse L1210 cells assessed as accumulation at G2/M phase at 100 nM after 21 hrs by flow cytometry using propidium iodide staining. It counts as functional. An outline of the steps:
as §2

Series [26] has as its system L1210. Briefly: Cell cycle arrest in mouse L1210 cells assessed as accumulation of tetraploid cells at 100 nM after 21 hrs by flow cytometry using propidium iodide staining. The format is functional. An outline of the steps:
as §2

In the case of `O=S1(=O)Oc2ccccc2N=C2C1=CC=CN2CCc1ccc(-c2ccccc2)cc1`, in the series with L1210 [1], the half-inhibitory concentration (IC50) came to 5 µM.

As for `COc1ccccc1CCN1C=CC=C2C1=Nc1ccccc1OS2(=O)=O`, the midpoint of inhibition in the series on L1210 [1], the IC50, lay at 14.8 µM.

Turning to `O=S1(=O)Oc2ccccc2N=C2C1=CC=CN2CCc1ccc(OCc2ccccc2)cc1`, the concentration for half-maximal inhibition (IC50) in the series with L1210 [1] was above 100 µM.

On to `O=S1(=O)Oc2ccccc2N(CCc2cccc3ccccc23)c2ncccc21`, for which the IC50 in the series with L1210 [1] was above 100 µM.

In the series on L1210 [1], `O=S1(=O)Oc2ccccc2N=C2C1=CC=CN2CCc1cccc2ccccc12` registered an IC50 of 9.6 µM.

`COc1ccc(CCN2c3ccccc3OS(=O)(=O)c3cccnc32)cc1` had a concentration for half-maximal inhibition (IC50) in the series with L1210 [1] of 26.5 µM.

`COc1ccc(CCN2C=CC=C3C2=Nc2cc(OC)ccc2OS3(=O)=O)cc1`: the Activity with A549 is 99.1 nM; in the series with DU-145, 116 nM; in the series with L1210 [2], 8%; with L1210 [3] it was 11%; with L1210 [4] it was 22%; in the series with L1210 [5] it was 59%. The molecule also displayed an IC50 in the series on L1210 [1] of 0.043 µM.

In the series on L1210 [1], `COc1cc(CCN2c3ccccc3OS(=O)(=O)c3cccnc32)cc(OC)c1OC` came in with an IC50 of 36.8 µM.

Turning to `COc1ccc(CCN2C=CC=C3C2=Nc2ccccc2OS3(=O)=O)cc1`, the Activity is 25% with L1210 [6]; 13.2 nM in [7]; 16 nM in [8]; 10 nM in the series with HT-29; 11.5 nM in the series with A549; 17 nM with DU-145. The Activity in the series on L1210 [9] is listed as 4%; with L1210 [10] it was 3%; in the series with L1210 [11] it was 60%; with P388 [17], 41%; with P388 [18], 61%. In addition, the IC50 with L1210 [1] came to 0.0095 µM. In addition, in series [12], the INH is 2.2 µM. Further, the T/C in the series with P388 [13] turned out to be 141%; in the series with P388 [14] it was 161%. The bioavailability in [15] and in series [16] was below 12% each time.

In turn, `O=S1(=O)Oc2ccccc2N=C2C1=CC=CN2CCc1ccc(O)cc1` displayed an IC50 in the series on L1210 [1] of 0.6 µM.

In the case of `COc1ccc(CCCN2C=CC=C3C2=Nc2ccccc2OS3(=O)=O)cc1`, half-maximal inhibition in the series with L1210 [1] (IC50) required 8.6 µM.

Molecule `COc1ccc(CN2c3ccccc3OS(=O)(=O)c3cccnc32)cc1` gave an IC50 with L1210 [1] of 0.77 µM.

Turning to `COc1ccc(CCN2C=CC=C3C2=Nc2cc(Cl)ccc2OS3(=O)=O)cc1`, the Activity in the series with HT-29 came out at 27.1 nM; with DU-145 it was 42.3 nM; in the series on L1210 [19] it was 3%; in the series on L1210 [20], 3%; in the series with L1210 [21] it was 29%; in the series on L1210 [22], 65%. This molecule had a half-inhibitory concentration (IC50) with L1210 [1] of 0.027 µM.

`COc1ccc(CCN2C=CC=C3C2=Nc2ccccc2NS3(=O)=O)cc1` showed an IC50 in the series on L1210 [1] of 0.3 µM.

In the series on L1210 [1], `COc1ccccc1CCN1c2ccccc2OS(=O)(=O)c2cccnc21` showed an IC50 above 10 µM.

For the molecule `COc1ccc(CCN2c3cc(OC)ccc3OS(=O)(=O)c3cccnc32)cc1`, the IC50 with L1210 [1] turned out to be 11.2 µM.

In the series on L1210 [1], `COc1ccc(CCN2c3cc(C)ccc3OS(=O)(=O)c3cccnc32)cc1` displayed an IC50 of 22.5 µM.

In the case of `COc1ccc(CN2C=CC=C3C2=Nc2ccccc2OS3(=O)=O)cc1`, the IC50 in the series on L1210 [1] came out at 3.2 µM.

Consider `COc1cccc(CCN2C=CC=C3C2=Nc2ccccc2OS3(=O)=O)c1`, for which the half-inhibitory concentration (IC50) in the series on L1210 [1] was found to be 0.8 µM.

In the case of `COc1cc(CCN2C=CC=C3C2=Nc2ccccc2OS3(=O)=O)cc(OC)c1OC`, the IC50 in the series on L1210 [1] was 27.7 µM.

In the case of `COc1ccc(CCN2C=CC=C3C2=Nc2cc(C)ccc2OS3(=O)=O)cc1`, the Activity with HT-29 was 50.2 nM; in the series on L1210 [23], 4%; with L1210 [24], 3%; in the series on L1210 [25], 17%; in the series on L1210 [26], 75%. The same molecule yielded a half-maximal inhibitory concentration (IC50) with L1210 [1] of 0.037 µM.

As for `COc1ccc(CCCN2c3ccccc3OS(=O)(=O)c3cccnc32)cc1`, in the series on L1210 [1], the IC50 came out at 15.4 µM.

For `COc1cc([C@@H]2c3cc4c(cc3C[C@H]3COC(=O)[C@@H]32)OCO4)cc(OC)c1OC`, the INH in [12] was 2.4 µM.
